# TAAR1 agonist – agonists of human TAAR1. CHO RD-HGA16 TAAR1, Fluo-8 calcium fluorescence; vehicle wells 0%, saturating PEA agonist 100%. activation, % at 3 µM. 0.99% of 360,000 active. AID 624467;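 active = activation above the mean activation of all test compounds in the run plus 3 SD, cut at about 38% in these data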
# Target sequence (Q96RJ0 whole entry, looked up): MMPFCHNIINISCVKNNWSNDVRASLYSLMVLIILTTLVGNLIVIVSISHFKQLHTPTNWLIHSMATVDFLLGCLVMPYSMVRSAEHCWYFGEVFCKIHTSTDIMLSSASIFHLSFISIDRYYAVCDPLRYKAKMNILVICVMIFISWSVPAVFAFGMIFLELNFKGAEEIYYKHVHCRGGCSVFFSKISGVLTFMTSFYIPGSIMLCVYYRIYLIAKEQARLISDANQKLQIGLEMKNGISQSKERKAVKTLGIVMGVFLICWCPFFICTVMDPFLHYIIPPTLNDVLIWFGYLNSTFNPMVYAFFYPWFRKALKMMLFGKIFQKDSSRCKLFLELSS
#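 System: CHO RD-HGA16 cells carrying human TAAR1 plus Gα16; Incubation: 17-24 h seeding, 75 min 37 °C dye, 30 min RT; Measured by: Fluo-8 fluorescence, 5 s baseline then 140 s kinetic read; Control set: DMSO and PEA EC100; Replication: single well for each compound.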
# TMEM16A inh – mouse TMEM16A channel inhibition, primary screen. HEK293 TMEM16A/YFP iodide influx fluorescence, ionomycin. normalized B-score (activity score, 25-100; higher = stronger inhibition) at 10 µM. 1.2% of 310,000 active;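 active = ratio plate-corrected score three or more library SD toward inhibition, starting fluorescence score within five deviations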;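 also: score derived from kinetic fluorescence span divided by baseline fluorescence per well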
# TMEM16A act – activates or potentiates the mouse TMEM16A chloride channel; HEK293 TMEM16A/YFP-H148Q/I152L, iodide quench fluorescence; stronger effect = lower value; B-score at 10 µM; 0.3% of 340,000 active;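 active = fluorescence-ratio B-score plate-corrected deviation score at least 3 library SD below zero, with starting fluorescence score within 5 deviations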;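 also: channel opened by trigger with iodide after compound preincubation; score built on the fluorescence ratio of max minus min over baseline; more negative score means more quench and so TMEM16A activation or potentiation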
# CRFR2-BP antag – antagonists of CRF-binding protein/CRF-R2 receptor complex | inhibition, % at 11.8 µM | AID 588475 | HEK293 CRF-R2/CRF-BP, CRF-induced calcium fluorescence | 0.59% of 350,000 active;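 active = inhibition of the ligand-induced calcium signal above about 50% at the single tested concentration, limit read from the data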
# CRFBP-R2 agonist – CRF-BP/CRF-R2 complex agonism; HEK293 CRF-R2/CRF-BP, calcium dye fluorescence (FLIPR); percent of saturating CRF peptide response; activation, % at 13.2 µM; 0.46% of 350,000 active;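 active = activation of at least 50%, plus an integration ratio under a set limit after plate pattern correction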;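 also: plate controls were neutral control wells without compound for no effect and CRF at EC100 for full effect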
# TAAR1 antagonist – antagonists of human TAAR1. Q96RJ0. CHO RD-HGA16 TAAR1, Fluo-8 calcium fluorescence, antagonist. inhibition, % at 3 µM. 1.5% of 360,000 active. AID 624466;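 active = inhibition above a per-plate cutoff, the mean inhibition of test compounds on that plate plus 3 SD, cut at about 49% in these data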;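 also: 0% = DMSO plus EC80 beta-PEA response and 100% = DMSO alone without agonist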
#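 Test system: RD-HGA16 CHO cells with stable hTAAR1 and Gα16 / Probe or stimulus: EC80 β-phenethylamine stimulus / Times: seeding 17-24 h prior, 75-min 37 °C, 30-min RT dye loading / Detection: Fluo-8 calcium-sensitive fluorescence / Read-out basis: % inhibition scaled between DMSO and EC80 PEA controls / Repeats: singlicate, one well per test compound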
# * hit, by the source's call; i = inactive; x = no result shown. Compounds with a hit are over-represented: about 3.9% of the library has one in this group of screens.
SMILES,TAAR1 agonist,TMEM16A inh,TMEM16A act,CRFR2-BP antag,CRFBP-R2 agonist,TAAR1 antagonist
COc1ccc(/C=N/NC(=O)Cc2n[nH]c(=O)[nH]c2=O)cc1,8,i,i,4,3,-13
COc1cccc(NC(=O)CCNC(=O)c2ccccc2Cl)c1,x,i,i,-1,-1,x
COC(=O)c1c(NC(=O)CC2Nc3ccccc3NC2=O)sc(C)c1C (configuration not stated),1,i,i,53*,21,2
COc1ccc(/C=N/Nc2ccc([N+](=O)[O-])cc2S(=O)(=O)N2CCN(C)CC2)cc1,0,i,i,-52,56*,-2
O=C(NCCN1CCOCC1)c1ccccc1N1C(=O)[C@@H]2Cc3c([nH]c4ccccc34)C(c3ccccc3)N2C1=O (some centres not stated),7,i,i,-9,2,38
COc1cccc(Oc2cn[nH]c2-c2ccc(O)cc2O)c1,17,i,i,14,1,12
COc1cccc(/C=N/Nc2ccnc(=O)[nH]2)c1O,2,i,i,2,-1,-4
COc1cc(OC)cc(C(=O)N(Cc2ccco2)c2c(N)n(Cc3ccccc3)c(=O)[nH]c2=O)c1,6,x,i,-2,-1,-21
CN(CCc1ccccn1)C(=O)CCC1CCCN(C(=O)c2ccsc2)C1 (configuration not stated),11,i,i,2,1,-5
O=C(CCN1C(=O)C2CC=CCC2C1=O)Nc1nc(-c2ccc(F)c(F)c2)cs1 (configuration not stated),31,x,i,-8,1,60*
COc1ccc(-c2cc(C(F)(F)F)c3c(N)c(C(=O)NCCSC)sc3n2)cc1,13,i,i,-67,66*,7
O=C(N[C@H](C(=O)N1CCC[C@H]1C(=O)NCc1ccccc1)C1CCCCC1)c1ccccc1,-2,x,x,x,x,10
CC(C)(C)C1CCC2(CC1)C(C#N)=C(SCC(=O)NC1CCCCC1)NC(=O)C2C#N (configuration not stated),14,100*,i,-18,0,30
COc1ccc(/C=C2\SC(c3ccc(C)cc3)=NC2=O)cc1OC,21,i,i,-137,132*,12
CCOc1ccc(NC(=O)CCC(=O)NNC(=O)Nc2cccc(Cl)c2)cc1,43*,i,i,-6,2,6
CSc1ccc(OC2(C)CCN(Cc3cc4ccccc4o3)C2)cc1 (configuration not stated),-1,x,x,x,x,-21
CC1(C)CC[C@]2(C(=O)O[C@@H]3OC(CO)[C@@H](O)[C@H](O)[C@H]3O)CC[C@]3(C)C(=CCC4[C@@]5(C)CC[C@H](O[C@@H]6OC(C(=O)O)[C@@H](O)[C@H](O)[C@H]6O)C(C)(C)C5CC[C@]43C)[C@@H]2C1 (some centres not stated),17,x,-8.8*,-78,48,27
Cn1c(=O)c2cc3ccc(Cl)cc3nc2n(C)c1=O,18,i,i,52*,-1,-6
Cc1ccc(N2CC(C(=O)Nc3ccc(N4CCOCC4)cc3)CC2=O)cc1C (configuration not stated),1,i,i,14,-1,-6
OCCCNc1nc(-c2ccc(Cl)cc2)nc2ccccc12,3,i,-6.3*,-10,1,8
COc1ccc(O)c(C(=O)CC(=O)c2ccccc2)c1,x,i,x,x,x,x
CC(C)=C1C2CCC1C(C(=O)Nc1sc(C)c(-c3ccc(C(C)C)cc3)c1C(N)=O)C2C(=O)O (configuration not stated),10,i,i,109*,78*,12
CC(=O)NC(Cc1cccc(C)c1)C(=O)NC1CCN(c2ncccc2[N+](=O)[O-])CC1 (configuration not stated),3,i,i,57*,-2,23
COc1ccccc1NS(=O)(=O)c1ccc2oc(SCC(C)=O)nc2c1,6,i,i,12,0,-3
CCCCCCCCCCCCOC(=O)C[N+](C)(C)C,38*,i,i,-4,-1,49*
OCCCNc1cc(-c2ccnc(Nc3cccc(Cl)c3)n2)ccn1,17,i,i,-16,-2,80*
CCCN(N=Nc1cccc([N+](=O)[O-])c1)c1cccc([N+](=O)[O-])c1,1,i,i,-29,1,22

# Source: PubChem
